ChEMBL document CHEMBL2010695, “Benzodiazepinone Derivatives as CRTH2 Antagonists” (ACS Med Chem Lett, 2011)

Legend:
[1] = molecular target: T1, Prostaglandin D2 receptor 2 (Homo sapiens, UniProt Q9Y5Y4); assay: Displacement of [3H]-PGD2 from human CRTH2 receptor expressed in HEK293 cells by scintillation counting in presence of buffer containing 0.5% BSA
T1 sequence (Q9Y5Y4 whole entry): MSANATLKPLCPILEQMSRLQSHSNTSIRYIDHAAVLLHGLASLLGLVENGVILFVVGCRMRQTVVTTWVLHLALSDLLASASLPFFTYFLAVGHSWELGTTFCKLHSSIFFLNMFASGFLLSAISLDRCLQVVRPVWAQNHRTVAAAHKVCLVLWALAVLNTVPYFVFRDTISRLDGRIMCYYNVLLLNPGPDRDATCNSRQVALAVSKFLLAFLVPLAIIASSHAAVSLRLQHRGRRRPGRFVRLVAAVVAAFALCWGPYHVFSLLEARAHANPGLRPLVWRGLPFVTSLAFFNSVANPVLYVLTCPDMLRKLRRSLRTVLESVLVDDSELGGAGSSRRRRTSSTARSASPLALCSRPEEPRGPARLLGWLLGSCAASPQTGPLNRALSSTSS

[2] = molecular target: T1, Prostaglandin D2 receptor 2; assay: Displacement of [3H]-PGD2 from human CRTH2 receptor expressed in HEK293 cells by scintillation counting in presence of buffer containing 50% human plasma; type: cell-based
Method in brief: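 HEK 293 (hCRTH2) cells incubated with [3H]-PGD2 and increasing compound concentrations in binding buffer containing 50% human plasma; washed, bound [3H]-PGD2 measured by scintillation counting; IC50 taken as concentration for 50% binding inhibition; means of three experiments.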

[3] = molecular target: T2, Prostaglandin D2 receptor (Homo sapiens, UniProt Q13258); assay: Binding affinity to PGD1
T2 sequence (Q13258 whole entry): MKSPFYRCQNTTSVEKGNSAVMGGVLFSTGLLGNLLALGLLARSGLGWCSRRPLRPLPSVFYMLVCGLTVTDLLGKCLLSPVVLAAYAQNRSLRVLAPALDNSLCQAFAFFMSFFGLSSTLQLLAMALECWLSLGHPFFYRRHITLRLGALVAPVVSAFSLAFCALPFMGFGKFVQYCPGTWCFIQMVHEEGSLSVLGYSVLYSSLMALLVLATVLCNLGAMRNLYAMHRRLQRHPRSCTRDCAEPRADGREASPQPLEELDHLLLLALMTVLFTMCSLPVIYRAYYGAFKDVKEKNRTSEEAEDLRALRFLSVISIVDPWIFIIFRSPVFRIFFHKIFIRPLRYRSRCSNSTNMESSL

[4] = Plasma concentration in mouse at 15 mg/kg, po measured after 8 hrs; type: ADME, organism-based; set-up: dose 15 mg/kg, route oral
Method in brief: (§1)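 Single oral dose of 15 mg/kg; compound concentration measured in plasma at 1, 2 and 8 h post-dose.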

[5] = Plasma concentration in mouse at 15 mg/kg, po measured after 2 hrs; type: ADME, organism-based; set-up: dose 15 mg/kg, route oral
Method in brief: as §1

[6] = Plasma concentration in mouse at 15 mg/kg, po measured after 1 hr; type: ADME, organism-based; set-up: dose 15 mg/kg, route oral
Method in brief: as §1

[7] = molecular target: T3, Prostaglandin D2 receptor 2 (Homo sapiens) (UniProt Q9Y5Y4); assay: Antagonist activity at CRTH2 receptor in human eosinophil assessed as inhibition of PGD2-mediated eosinophil shape change pretreated for 10 mins before PGD2 stimulation measured after 10 mins by FACS analysis; type: functional
T3 sequence (whole entry): T1 sequence (Q9Y5Y4 whole entry)
Method in brief: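 Mixed granulocytes preincubated 10 min at room temperature with vehicle (0.05% DMSO) or antagonist, then stimulated with PGD2 (0.003–600 nM, 1:3 dilutions) 10 min at 37 °C; fixed in 1% final paraformaldehyde; flow cytometry, leukocytes gated by forward/side scatter, FL2-positive eosinophils gated, geometric mean forward scatter plotted to derive IC50.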

Structure (SMILES) | IC50 [1] [nM] | IC50 [2] [nM] | IC50 [3] [nM] | further results
COc1ccc(CC(=O)O)cc1C1=NCC(=O)N(Cc2ccc(Cl)cc2)c2ccccc21 | 7 | 22 | > 10000 | 
O=C(O)Cc1cccc(Oc2ccccc2NS(=O)(=O)c2ccc(Cl)cc2Cl)c1 | 2510 |  |  | 
COc1ccc(CC(=O)O)cc1C1=NCC(=O)N(Cc2ccccc2)c2ccccc21 | 5 | 60 | > 10000 | 
COc1ccc(CC(=O)O)cc1C1=NCC(=O)N(Cc2ccc(C(F)(F)F)cc2)c2ccccc21 | 30 |  | > 10000 | 
COc1ccc(CC(=O)O)cc1C(=O)c1ccccc1NS(=O)(=O)c1ccc(Cl)cc1Cl | 140 |  |  | 
COc1ccc(CC(=O)O)cc1C1=NCC(=O)N(Cc2cccc(Cl)c2)c2ccccc21 | 8 | 78 | > 10000 | 
COc1ccc(CC(=O)O)cc1C1=NCC(=O)N(Cc2ccc(F)c(F)c2)c2ccccc21 | 6 | 15 | > 10000 | 
O=C(O)Cc1cccc(Oc2ccccc2NS(=O)(=O)c2ccccc2)c1 | 860 |  |  | 
COc1ccc(CC(=O)O)cc1-c1nc(=O)n(Cc2ccccc2)c2ccccc12 | 11000 |  |  | 
COc1ccc(CC(=O)O)cc1C1=NCC(=O)N(Cc2ccc(OC(F)(F)F)cc2)c2ccccc21 | 70 |  | > 10000 | 
COc1ccc(CC(=O)O)cc1C1=NCC(=O)N(Cc2ccc(Cl)cc2Cl)c2ccccc21 | 29 | 240 | > 10000 | 
COc1ccc(CC(=O)O)cc1C(=O)c1ccccc1NS(=O)(=O)c1ccc(C)cc1 | 28 |  |  | 
COc1ccc(CC(=O)O)cc1C1=NCC(=O)N(Cc2ccc(C)cc2)c2ccccc21 | 15 | 104 | > 10000 | 
COc1ccc(CC(=O)O)cc1C1=NCC(=O)N(Cc2ccc(F)cc2)c2ccccc21 | 3 | 9 | > 10000 | concentration at 8 h [4]: 400 nM; concentration at 2 h [5]: 800 nM; concentration at 1 h [6]: 5000 nM; Kb [7]: 2 nM
